Measurements: ChEMBL document CHEMBL1146049, “Novel dual inhibitors of calpain and lipid peroxidation with enhanced cellular activity” (Bioorg Med Chem Lett, 2006)
Calls of active or inactive are those of the source. The rule behind the calls is not given here.

What was measured:
Calpain 1 [1] = molecular target: Calpain 1 (Homo sapiens, UniProt P07384); assay: (§1) Inhibition of isolated human calpain1; assay type: protein-complex assay
How it was run: (§2)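 Isolated human calpain 1 enzyme assay with Suc-Leu-Tyr-AMC as substrate; IC50 determined.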

[2] = Inhibition of maitotoxin induced intracellular calpain in glioma C6 cells; assay type: functional, cell-based; settings: Rattus norvegicus
How it was run: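 Rat glioma C6 cells were exposed to compound for 4 h, the last 3 h with maitotoxin to activate calpain. Intracellular calpain activity was read as cleavage of the fluorogenic substrate Suc-Leu-Tyr-AMC. IC50 values are means of three experiments.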

[3] = test system: Radical scavenging activity; assay: Inhibition of ferrous induced lipid peroxidation in rat brain microsomes; assay type: functional
Calpain 1 [4] = molecular target: T1, Calpain 1 (Homo sapiens, UniProt P04632+P07384); assay: as §1; assay type: protein-complex assay; how it was run: as §2
T1 sequence (P04632 whole entry): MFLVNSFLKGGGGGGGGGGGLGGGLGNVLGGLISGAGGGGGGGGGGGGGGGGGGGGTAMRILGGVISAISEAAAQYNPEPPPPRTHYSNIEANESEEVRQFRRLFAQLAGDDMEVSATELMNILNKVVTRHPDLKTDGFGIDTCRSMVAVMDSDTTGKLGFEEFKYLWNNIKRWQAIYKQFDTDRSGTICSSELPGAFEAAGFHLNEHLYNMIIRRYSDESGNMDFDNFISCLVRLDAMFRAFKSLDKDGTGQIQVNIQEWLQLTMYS
T1 sequence (P07384 whole entry): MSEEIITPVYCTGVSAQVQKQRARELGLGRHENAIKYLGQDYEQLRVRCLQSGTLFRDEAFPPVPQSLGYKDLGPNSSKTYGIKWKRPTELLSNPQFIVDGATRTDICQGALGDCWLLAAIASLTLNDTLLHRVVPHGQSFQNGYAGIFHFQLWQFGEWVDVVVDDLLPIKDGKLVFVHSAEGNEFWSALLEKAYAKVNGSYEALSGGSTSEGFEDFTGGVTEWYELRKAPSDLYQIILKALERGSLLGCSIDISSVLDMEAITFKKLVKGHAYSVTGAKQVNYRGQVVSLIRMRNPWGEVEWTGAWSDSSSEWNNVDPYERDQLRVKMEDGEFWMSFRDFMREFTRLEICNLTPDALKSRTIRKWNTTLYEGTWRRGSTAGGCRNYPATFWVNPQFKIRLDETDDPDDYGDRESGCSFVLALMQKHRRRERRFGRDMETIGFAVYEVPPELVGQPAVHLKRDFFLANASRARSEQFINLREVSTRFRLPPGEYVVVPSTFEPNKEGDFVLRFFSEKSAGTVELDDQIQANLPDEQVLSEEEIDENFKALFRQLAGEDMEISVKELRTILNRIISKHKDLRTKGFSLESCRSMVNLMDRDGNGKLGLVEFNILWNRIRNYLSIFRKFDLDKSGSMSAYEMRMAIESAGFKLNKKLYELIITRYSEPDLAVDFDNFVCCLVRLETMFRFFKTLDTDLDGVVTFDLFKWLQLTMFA

[5] = Ratio of pIC50 (rat calpain/human calpain 1)
How it was run: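 pRatio = −log(intracellular calpain IC50 / human calpain 1 IC50). The intracellular IC50 comes from glioma C6 cells, which were exposed to compound for 4 h in total, including 3 h with maitotoxin to induce calpain activation, with Suc-Leu-Tyr-AMC as substrate. The enzymatic IC50 comes from isolated human calpain 1 with the same substrate.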

[6] = molecular target: Cathepsin B (Homo sapiens) (UniProt P07858); assay: Inhibition of cathepsinB
Caspase-3 (Homo sapiens) = molecular target: T2, Caspase-3 (Homo sapiens) (UniProt P42574); assay: Inhibition of caspase3
T2 sequence (whole entry): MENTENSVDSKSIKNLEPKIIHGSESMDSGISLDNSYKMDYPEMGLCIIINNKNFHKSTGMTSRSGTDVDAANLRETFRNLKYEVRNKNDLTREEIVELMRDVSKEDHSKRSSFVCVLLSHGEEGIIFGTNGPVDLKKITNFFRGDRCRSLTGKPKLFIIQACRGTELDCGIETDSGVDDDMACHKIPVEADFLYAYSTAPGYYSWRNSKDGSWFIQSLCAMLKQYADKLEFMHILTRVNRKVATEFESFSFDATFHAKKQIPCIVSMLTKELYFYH

[7] = molecular target: Chymotrypsinogen A (Bos taurus) (UniProt P00766); assay: Inhibition of alpha chymotrypsin

Structure (SMILES) | IC50 (Calpain 1 [1]) [nM] | IC50 [2] [nM] | IC50 [3] [nM] | IC50 (Calpain 1 [4]) [nM] | Negative log of IC50 ratio (cellular/enzyme) [5] | Activity [6] | Activity (Caspase-3 (Homo sapiens)) | Activity [7]
CC(=O)OC1OCC[C@@H]1NC(=O)[C@H](CC(C)C)NC(=O)[C@H](CC(C)C)NC(=O)c1ccc2c(c1)Nc1ccccc1S2 (some centres not stated) | 905 | 1700 | 2310 |  |  |  |  | 
CC(C)C[C@H](NC(=O)COc1ccc2c(c1)Nc1ccccc1S2)C(=O)N[C@@H](CC(C)C)C(=O)N[C@H]1CCOC1O (stereo in doubt; 6d) |  |  | 333 | 105 |  |  |  | 
CC(C)C[C@H](NC(=O)[C@@H](NC(=O)COc1ccc2c(c1)Nc1ccccc1S2)c1ccccc1)C(=O)N[C@H]1CCOC1O (some centres not stated) | 222 | 5000 |  |  | 1.65 | Active | inactive | inactive
CC(C)C[C@H](NC(=O)c1ccc2c(c1)Nc1ccccc1S2)C(=O)N[C@@H](CC(C)C)C(=O)N[C@H]1CCOC1O (some centres not stated) | 85.5 | 1800 | 1100 |  |  |  |  | 
CC(C)C[C@H](NC(=O)[C@H](CO)NC(=O)COc1ccc2c(c1)Nc1ccccc1S2)C(=O)N[C@H]1CCOC1O (some centres not stated) | 48.7 | 3000 |  |  | 1.21 | Active | inactive | inactive
CC(C)C[C@H](NC(=O)[C@H](C)NC(=O)COc1ccc2c(c1)Nc1ccccc1S2)C(=O)N[C@H]1CCOC1O (some centres not stated) | 25 | 15000 |  |  | 0.22 | Active | inactive | inactive
CC(C)C[C@H](NC(=O)CNC(=O)COc1ccc2c(c1)Nc1ccccc1S2)C(=O)N[C@H]1CCOC1O (some centres not stated) | 8 | 63000 |  |  | -0.9 | Active | inactive | inactive
CC(C)C[C@H](NC(=O)Cc1ccc2c(c1)Nc1ccccc1S2)C(=O)N[C@@H](CC(C)C)C(=O)N[C@H]1CCOC1O (some centres not stated) | 55.4 | 2500 | 966 |  |  |  |  | 
CC(C)C[C@H](NC(=O)COc1ccc2c(c1)Nc1ccccc1S2)C(=O)N[C@@H](CC(C)C)C(=O)N[C@H]1CCOC1O (stereo in doubt; 6d-08) [listing 1 of 2 here] | 105 | 600 |  |  |  |  |  | 
CC(C)C[C@H](NC(=O)CCc1ccc2c(c1)Nc1ccccc1S2)C(=O)N[C@@H](CC(C)C)C(=O)N[C@H]1CCOC1O (some centres not stated) | 150 | 10000 | 3300 |  |  |  |  | 
CC(C)C[C@H](NC(=O)[C@@H](NC(=O)COc1ccc2c(c1)Nc1ccccc1S2)C(C)(C)C)C(=O)N[C@H]1CCOC1O (some centres not stated) | 354 | 4000 |  |  | 1.95 | Active | inactive | inactive
CC(C)C[C@H](NC(=O)[C@@H](NC(=O)COc1ccc2c(c1)Nc1ccccc1S2)C(C)C)C(=O)N[C@H]1CCOC1O (some centres not stated) | 75.9 | 1000 |  |  | 1.88 | Active | inactive | inactive
CC(C)C[C@H](NC(=O)[C@@H](NC(=O)COc1ccc2c(c1)Nc1ccccc1S2)[C@H](C)O)C(=O)N[C@H]1CCOC1O (some centres not stated) | 38 | 2000 |  |  | 1.28 | Active | inactive | inactive
CC[C@H](NC(=O)COc1ccc2c(c1)Nc1ccccc1S2)C(=O)N[C@@H](CC(C)C)C(=O)N[C@H]1CCOC1O (some centres not stated) | 88.6 | 800 |  |  | 2.05 | Active | inactive | inactive
CC(C)C[C@H](NC(=O)COc1ccc2c(c1)Nc1ccccc1S2)C(=O)N[C@@H](CC(C)C)C(=O)N[C@H]1CCOC1O (stereo in doubt; 6d-08) [listing 2 of 2 here] |  |  |  |  | 2.24 | Active | inactive | inactive
Cc1cc(C(C)(C)C)c(O)c(C(C)(C)C)c1 [BUTYLATED HYDROXYTOLUENE] |  |  | 3250 |  |  |  |  | 
CC(C)C[C@H](NC(=O)C(C)(C)NC(=O)COc1ccc2c(c1)Nc1ccccc1S2)C(=O)N[C@H]1CCOC1O (some centres not stated) | 138 | 30000 |  |  | 0.66 | Active | inactive | inactive
CCC[C@H](NC(=O)COc1ccc2c(c1)Nc1ccccc1S2)C(=O)N[C@@H](CC(C)C)C(=O)N[C@H]1CCOC1O (some centres not stated) | 151 | 600 |  |  | 2.4 | Active | inactive | inactive
CC(C)C[C@H](NC(=O)[C@H](NC(=O)COc1ccc2c(c1)Nc1ccccc1S2)C(C)C)C(=O)N[C@H]1CCOC1O (some centres not stated) | 553 | 16000 |  |  | 1.54 | Active | inactive | inactive
